From the EternaBench riboswitch data come the findings set out here.

This series has as its system MS2 coat protein. The series is described as follows: apparent Kd, MS2 coat protein; higher = weaker binding; RNA-MaP array; FMN 200 µM where present. The procedure, abridged: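 Stalled E. coli RNA polymerase transcribed each design on Illumina sequencing-chip clusters. The clusters were titrated with SNAP-549-labelled MS2 coat protein, starting at 0.7 or 1.5 nM and doubling up to 3 µM, first without ligand and then with constant ligand, in 100 mM Tris-HCl pH 7.5, 80 mM KCl, 4 mM MgCl2, BSA, DTT, yeast tRNA and Tween-20. Green signal was normalised to red-channel RNA signal and to the control-cluster median Fmax. The apparent Kd is the median of filtered binding-curve fits made for each cluster.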

The mark [1] stands for this setting: designed as: OFF switch for flavin mononucleotide, no ligand.
The mark [2] stands for this setting: ligand present: flavin mononucleotide, designed as: OFF switch for flavin mononucleotide.
Setting [3] is: designed as: ON switch for flavin mononucleotide, no ligand.
[4] abbreviates: ligand present: flavin mononucleotide, designed as: ON switch for flavin mononucleotide.

As a reminder, the apparent Kd is the concentration giving half-maximal binding under the conditions of the assay. As for “ACAUGAGGAUCACCCAUGUGACCACAAUGGCUGAUAUAGAAACAGGAUAUUCGUGAAUAUCUAACGAAGAAGGGUUAUGACUGG”, the “apparent Kd” value under setting [1] was found to be 77.8 nM and the “apparent Kd” value under setting [2] turned out to be 85 nM.
On to “UUUUAGCUAGGAUAUACAUUUUUUUUAUUAUCCUCAUUAUUACAUGAGGAUCACCCAUGUAGAAGGAGCAUUUU”, for which the “apparent Kd” value runs as follows: under setting [1], 237 nM; under setting [2], 313 nM.
As for “GGAGCCGGCACUGAGGAUAUUCAUAUUAAAACAUGAGGAUCACCCAUGUAGGCCAGAAGGCCUUGGGAGAAGGCGGGUCGGCCCG”, the “apparent Kd” value runs as follows: under setting [3], 531 nM; under setting [4], 35.3 nM.
Regarding “CUCAAGUGAGGAUAUCAGUAGUAAAAAAAUAAAAUUACUACUGAGAAGGCACAUGAGGAUCACCCAUGUGACUU”, the “apparent Kd” value is 26.5 nM under setting [1] and 23.5 nM under setting [2].
The corresponding values for “GUUAUUGACAAGAAGGCAUACAUGAGGAUCACCCAUGUUCUACAUGGAUAAUGAGGAUAUUGCCAAUACAUGAGGAUCACCCAG” are 68.3 nM and 77.5 nM.
As for “GGAUGACAAAGUCAUCCAAUACGACAUGAGGAUCACCCAUGUUAGGAUAUGCUACUCAAAGAGUAGCAGAAGGACAUGUGCCUU”, the “apparent Kd” value was 23.7 nM under setting [1] and 33.4 nM under setting [2].
For “GGUGCGUUUGUGAGGAUAUGCUGGUCCUUGGUUCGGCAGAAGGCACAUGAGGAUCACCCAUGUGGUGUCGCACC”, in that order: 94.6 nM and 51.5 nM.
In the case of “AGGGUACAUGAGGAUCACCCAUGUGGGUCGGUCGCAGGAUAUGCCCGUGGGCGCUGGCGGGCAGAAGGGUGCCGAA”, the “apparent Kd” value reads like this: under setting [3], 313 nM; under setting [4], 45 nM.
In the case of “UAUAUAUAGUAAGGAUAUGUAAUUAUUUUAUAAACAGAAGGUACUGACAUGAGGAUCACCCAUGUUUUAGUGUGGGCAUGUAGA”, the “apparent Kd” value reads like this: under setting [1], 87.7 nM; under setting [2], 139 nM.
With “GCCAUCGCAUGAGGAUAUGCUCGGGUUUCCCGAGCAGAAGGCAUGCCAUAAGACAUGAGGAUCACCCAUGUAGUUAAGAUGGCA”, the “apparent Kd” value runs as follows: under setting [3], 5.36 nM; under setting [4], 5.4 nM.
Turning to “UAGAUUUAUGUAGGAUAUACAUUUUGUACGUAUGUAGAAGGACAUGAGGAUCACCCAUGUAAAUAAAUAUUAAAUAUCAUAAUU”, the “apparent Kd” value runs as follows: under setting [1], 50.5 nM; under setting [2], 32.4 nM.
As to “UGGGAUGGCUAGAAGGCUCCUUAUACUACAGGGAGAGGAUAUGGCACAUGAGGAUCACCCAUGUGUACCUGUAGGUGAUCCACA”, the “apparent Kd” value came to 113 nM under setting [1] and 108 nM under setting [2].
For “UCUCGACAUGAGGAUCACCCAUGUCAGGAUAUUGUAUUAGAGGUUUUUUACCUUAUAACAAGAAGGGAUGUGUG”, in that order: 22.9 nM and 26.8 nM.
For “GAGUGACAUGAGGAUCACCCAUGUGAGGAUAUCGGACGGACCAAAUUAACAACAAACGCGAGAAGGCACAUCGG”, in that order: 76.4 nM and 79.5 nM.
The corresponding values for “CAGAUAAAAGUGUGGUCCUCGACAUGAGGAUCACCCAUGUACGAGGAUAUGUAAUAUACGGUAUAGCAGAAGGCGUAUGGGUGU” are 37.7 nM and 36.2 nM.
For the sequence “GGUCCAUCAUGAGGAUAUGGCACCUUAUUUGUGCCAGAAGGCAUGUCGAUAGACAUGAGGAUCACCCAUGUAAUAAAUUGGACC”, the “apparent Kd” value under setting [3] was determined as 1430 nM and the “apparent Kd” value under setting [4] was 104 nM.
Take “UCGGCGCGAGGAUAUGCGGUUUGUGCUUUGGGCCCUGGCGUACAUGAGGAUCACCCAUGUAGAAGGCGCGUUGC”: the “apparent Kd” value is, setting by setting: under setting [1], 19.4 nM; under setting [2], 20 nM.
For the sequence “GCGUAGAUAGCAGGAUAUAUGUUUCCUACAUGAGGAUCACCCAUGUAGGUGAUCAGCCGAGAAAAGUAGAAGGGCUAUCUAUGC”, the “apparent Kd” value is 17.4 nM under setting [3] and 14.5 nM under setting [4].
Take “AUCAUGAGAGGAUAUACAUGAGGAUCACCCAUGUUCUUAUCUCGUCGUGCUCCAUUACGUAGAAGGCUCAUUUA”: the “apparent Kd” value by setting is: under setting [1], 16 nM; under setting [2], 49.2 nM.
Turning to “AUACAUGAGGAUCACCCAUGUAAUUAAUUAACUAGUAAGAUCUAGGAUAUCAGCUCGUUUAGAGCUGAGAAGGAGAUCACAUGU”, the “apparent Kd” value is, setting by setting: under setting [3], 36.8 nM; under setting [4], 15.6 nM.
On to “CCGGAAUAGCAGGAUAUAGGAGUCGAUAGACACCUAGAAGGGCUGACAUGAGGAUCACCCAUGUGUCCUACCGG”, for which the “apparent Kd” value is, setting by setting: under setting [1], 81.2 nM; under setting [2], 50.8 nM.
On to “AAUUAACUCACAGGAUAUAGCAGAGGUCGAGUGAACUUACAGGCGACUAGGCUAGAAGGGUGACCACAUGAGGAUCACCCAUGU”, for which the “apparent Kd” value is 834 nM under setting [3] and 117 nM under setting [4].
Turning to “CGCACUGAUAGAGGAUAUGUUUUACAUGAGGAUCACCCAUGUGUACAAGGAUUAAUAUAUAAGUAACAGAAGGCUAUUUGUGCG”, the “apparent Kd” value reads like this: under setting [1], 6.55 nM; under setting [2], 5.85 nM.
On to “GGGUACAUCGGAGGAUAUCAUGUAAAUACAUGAGGAUCACCCAUGUCGAGGGAGACAUCGGAGAUUGAGAAGGCCGAUGUACCG”, for which the “apparent Kd” value is, setting by setting: under setting [3], 57.4 nM; under setting [4], 460 nM.
“GCAUCCAUAGUGAGGAUAUACCUCUGGAUACAUAGGUAGAAGGCACAUGAGGAUCACCCAUGUUCUUAGGAUGC”: the “apparent Kd” value amounted to 28.7 nM under setting [1] and 35.4 nM under setting [2].
As to “CAGCCCUGAGGAUAUCCCUACUUGUACAUGAGGAUCACCCAUGUUCUCCUCCGGGCUUCGGGAGAAGGCAGGUCUC”, the “apparent Kd” value under setting [1] came to 15.9 nM and the “apparent Kd” value under setting [2] amounted to 15.5 nM.
The corresponding values for “GUGUACAGAGGAUAUAUAUGAGCUAGGAAACUAGCAAGAUCACAUGAGGAUCACCCAUGUAGAAGGCUGUACAC” are 114 nM and 1210 nM.
The corresponding values for “ACGACUGUCAUAGGAUAUGGUUACAUGAGGAUCACCCAUGUCAAGGGUCUAACUAAGUAUAGCUACUAGAAGGAUGAUAGUCGA” are 143 nM and 116 nM.
For “UGAUACAUGAGGGUCUCCCAUGACAUGAGGAUCACCCAUGUGCAGGAUAUACGUGUGAUGGUAUAGUAGAAGGGCAGUCUAUGU”, in that order: 102 nM and 133 nM.
Regarding “UUUUAGACAGGAUAUACAUUUUUUUAUUUAUUUAUAAUAUUACAUGAGGAUCACCCAUGUAGAAGGGUCAUUUU”, the “apparent Kd” value worked out at 39.3 nM under setting [1] and 31.2 nM under setting [2].
For “UAUAUAUAGUAAGGAUAUGUAUUUCUUUUAUAAACAGAAGGUACUGACAUGAGGAUCACCCAUGUUUUAGUGUGGGCAUGUAGA”, in that order: 81.2 nM and 116 nM.
Take “GGCACUGUAGGAUAUACAUGAACAAUUGGUAUCCUCAGUCCACAUGAGGAUCACCCAUGUAGAAGGAUAGAAAA”: the “apparent Kd” value reads like this: under setting [1], 58.6 nM; under setting [2], 46.1 nM.
On to “GCGUGACAUGAGGAUCACCCAUGUACUCGAGAAAUCGAGUGUAGAAGGGUGACCGGUCGUUUGGCACAGGAUAUACACGCUGUG”, for which the “apparent Kd” value was 27.3 nM under setting [3] and 16.3 nM under setting [4].
The corresponding values for “GCGAUUUUGUAAGGAUAUACACGAGUUUUAAGUGUAGAAGGUACUUACAUGAGGAUCACCCAUGUAUUAAUGUUUAAUAGUCGC” are 8.5 nM and 6.84 nM.
The corresponding values for “ACAUCGUGAGACAUGAGGAUCACCCAUGUGUGAUAGUGGGCACAGGAUAUCCAGAUCUGGAAUCUGGAGAAGGGUGAUCGUUAA” are 47 nM and 149 nM.
On to “AAAUGCUUGUCGAUGCUCGACAUGAGGAUCACCCAUGUAUAGCAGGAUAUGCAGAACUGACUCGUGCAGAAGGGCUAUACCUAA”, for which the “apparent Kd” value under setting [1] came out at 23.2 nM and the “apparent Kd” value under setting [2] was 69.6 nM.
On to “CACCGUUAGUGAGGAUAUAGUACAUGAGGAUCACCCAUGUAAUAAAUGAGAAUUUCGGAUGUAUGCUAGAAGGCACAAAUCGGC”, for which the “apparent Kd” value reads like this: under setting [1], 60.4 nM; under setting [2], 65.8 nM.
For “GUACGGGAGGAGAAGGGCUAGGAGGUCCAGCUUAUGUGUGUUGCAACAUGAGGAUCACCCAUGUAGCAGGAUAUCCUCUGUACA”, in that order: 46.3 nM and 332 nM.
The corresponding values for “CAAAACAUCUCCGUGUUUGUCGAACAUGAGGAUCACCCAUGUAGAAGGCAUCGCGCGACGCAGGAUGAGGAUAUACGCUGGAUG” are 6.43 nM and 11 nM.
In the case of “GGUGGUACAGAGAAGGCGCCGCAGCUCUUCCUCCCAUCCCAACGACAUGAGGAUCACCCAUGUAGCGAGGAUAUCUGUGCCAUC”, the “apparent Kd” value by setting is: under setting [1], 7.05 nM; under setting [2], 22.5 nM.
With “AAACUGCCACAUGAGGAUCACCCAUGUAAAUAAAGUAUUUGGAGAAGGGCGAUAGCAAAGCUAUCGCAGGAUAUCCUCAGGCAG”, the “apparent Kd” value by setting is: under setting [3], 801 nM; under setting [4], 87.9 nM.
For “UUAUUACAUGAGGAUCACCCAUGUUUAGUGGUGACAGGAUAUACGAAAAAAAAAAAAAAAGUAGAAGGGUCUUAUU”, in that order: 503 nM and 742 nM.
Take “UGUCAGUAACAAGGAUAUUGGAGUUAAUGGCUACGAGAAGGUGUUACAUGAGGAUCACCCAUGUCCUCGCCUGUAGCAAGGACA”: the “apparent Kd” value under setting [1] came out at 87.2 nM and the “apparent Kd” value under setting [2] came to 567 nM.
Take “AACGGGUGGGUAGGAUAUGGCUAUGUCUCAUUGCUAGAAGGACCAGCUGCUACAUGAGGAUCACCCAUGUCGUAGUGCACCCAC”: the “apparent Kd” value by setting is: under setting [3], 93.2 nM; under setting [4], 24.5 nM.
Regarding “GUCCUACAUGAGGAUCACCCAUGUCAGGAUAUGUAGCGUCCGGGCGAUAAGGCUCGGAGCAGAAGGGACAGGUG”, the “apparent Kd” value by setting is: under setting [1], 14.2 nM; under setting [2], 16.2 nM.
Consider “AGGAAACAUGAGGAUCACCCAUGUAAAAGGUGGGUAGGAUAUGCGAAAAGAAAAAGAAAAGCAGAAGGGCCAAGAA”, for which the “apparent Kd” value by setting is: under setting [3], 101 nM; under setting [4], 47.4 nM.
As for “AACGUUCGAGGAUAUGUGGCGCUGCACAUGAGGAUCACCCAUGUGAGGACUUGCAGCAUCACAGAAGGUGACCUGC”, the “apparent Kd” value by setting is: under setting [1], 94 nM; under setting [2], 84.6 nM.
Turning to “GCGAGUAAAGCAGGAUAUCUAUUGUCUCGGAAACAUGAGGAUCACCCAUGUAGAGAAGGGCUAAGUCAUACAAUUCGAACUCGC”, the “apparent Kd” value under setting [1] worked out at 11.2 nM and the “apparent Kd” value under setting [2] is 10.8 nM.
